Test results reported in publication PMC6195466 (Cell chemical biology, 2018).
Like-named read-outs stand apart in the source and are kept apart here.

How the values were obtained:
ectodomain of human TLR8 = details: read-out: dissociation constant (Kd), et al., cited from earlier work
mouse TLR9 = molecular target: T1, mouse TLR9 (Mus musculus, UniProt Q9EQU3); assay: IL-12p40 production in splenocytes from hTLR8tg/TLR7-KO mice, TLR9 agonist 1018; assay type: cell-based; details: 1018 7.1 ug/mL
T1 sequence (Q9EQU3 26-1032): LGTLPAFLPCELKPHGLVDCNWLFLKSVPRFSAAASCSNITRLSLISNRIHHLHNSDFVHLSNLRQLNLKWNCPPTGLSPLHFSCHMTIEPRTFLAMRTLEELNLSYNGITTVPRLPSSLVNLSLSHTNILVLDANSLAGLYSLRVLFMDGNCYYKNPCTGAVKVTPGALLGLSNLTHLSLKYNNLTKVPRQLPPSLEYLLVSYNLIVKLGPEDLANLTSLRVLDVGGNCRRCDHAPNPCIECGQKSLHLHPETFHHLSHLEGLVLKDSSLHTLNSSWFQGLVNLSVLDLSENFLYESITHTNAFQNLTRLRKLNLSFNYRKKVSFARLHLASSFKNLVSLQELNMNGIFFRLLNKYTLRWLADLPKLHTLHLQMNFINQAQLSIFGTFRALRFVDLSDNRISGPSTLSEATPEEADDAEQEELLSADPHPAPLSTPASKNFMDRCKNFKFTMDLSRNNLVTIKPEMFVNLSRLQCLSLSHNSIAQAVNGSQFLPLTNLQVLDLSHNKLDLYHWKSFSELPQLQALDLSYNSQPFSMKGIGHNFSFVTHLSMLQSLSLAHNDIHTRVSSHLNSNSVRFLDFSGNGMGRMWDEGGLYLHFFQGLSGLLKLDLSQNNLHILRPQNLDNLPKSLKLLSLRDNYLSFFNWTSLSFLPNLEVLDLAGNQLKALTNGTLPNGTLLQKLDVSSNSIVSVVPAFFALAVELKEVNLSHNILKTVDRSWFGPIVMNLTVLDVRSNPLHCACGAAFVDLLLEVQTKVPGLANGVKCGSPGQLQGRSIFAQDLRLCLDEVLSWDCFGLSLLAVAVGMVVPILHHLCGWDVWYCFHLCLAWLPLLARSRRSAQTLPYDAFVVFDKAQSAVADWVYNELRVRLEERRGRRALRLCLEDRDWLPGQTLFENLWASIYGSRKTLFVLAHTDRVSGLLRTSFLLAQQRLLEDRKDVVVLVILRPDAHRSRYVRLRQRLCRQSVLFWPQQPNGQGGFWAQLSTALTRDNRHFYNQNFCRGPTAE
Summary of the method: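 Splenocytes from female […] mice carrying a human TLR8 transgene, prepared by straining and red-cell lysis. Incubated with a dilution series of test compound plus a constant amount of CpG phosphorothioate DNA oligonucleotide 1018 (TLR9 agonist) for 48 h. IL-12p40 measured in culture supernatants. Curves come from a single spleen.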

TLR7 = molecular target: T2, TLR7 (Homo sapiens, UniProt Q9NYK1); assay: TLR selectivity assay; assay type: cell-based; details: HEK-Blue hTLR7 cells, R848 1 μg/mL
T2 sequence (Q9NYK1 27-1049): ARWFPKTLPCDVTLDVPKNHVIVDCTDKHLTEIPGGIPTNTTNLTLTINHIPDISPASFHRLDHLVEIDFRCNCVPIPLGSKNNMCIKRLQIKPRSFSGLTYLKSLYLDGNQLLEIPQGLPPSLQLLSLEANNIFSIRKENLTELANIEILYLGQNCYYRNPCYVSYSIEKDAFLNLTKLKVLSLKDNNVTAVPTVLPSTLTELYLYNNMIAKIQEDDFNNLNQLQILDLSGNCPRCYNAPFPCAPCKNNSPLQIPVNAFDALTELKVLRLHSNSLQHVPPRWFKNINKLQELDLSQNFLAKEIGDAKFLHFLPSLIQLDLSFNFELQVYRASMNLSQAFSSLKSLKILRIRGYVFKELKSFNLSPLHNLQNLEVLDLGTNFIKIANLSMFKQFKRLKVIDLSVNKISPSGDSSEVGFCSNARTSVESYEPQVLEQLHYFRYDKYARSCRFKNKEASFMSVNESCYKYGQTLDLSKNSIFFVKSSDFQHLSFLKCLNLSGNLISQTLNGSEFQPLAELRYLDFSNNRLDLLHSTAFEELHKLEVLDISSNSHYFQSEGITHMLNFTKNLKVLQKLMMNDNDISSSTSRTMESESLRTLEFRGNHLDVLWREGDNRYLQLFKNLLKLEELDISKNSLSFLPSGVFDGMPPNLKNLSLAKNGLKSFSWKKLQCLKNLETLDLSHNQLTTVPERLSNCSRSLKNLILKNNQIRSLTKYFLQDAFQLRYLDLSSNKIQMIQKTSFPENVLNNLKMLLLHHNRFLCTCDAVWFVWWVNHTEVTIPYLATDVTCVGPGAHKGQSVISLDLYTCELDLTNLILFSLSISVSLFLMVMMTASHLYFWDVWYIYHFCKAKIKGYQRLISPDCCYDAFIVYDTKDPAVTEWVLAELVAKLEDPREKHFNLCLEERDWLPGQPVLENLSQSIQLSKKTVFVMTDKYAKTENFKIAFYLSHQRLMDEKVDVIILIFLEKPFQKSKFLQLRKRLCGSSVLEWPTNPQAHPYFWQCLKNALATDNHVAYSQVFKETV
Summary of the method: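 HEK-Blue hTLR7 cells were seeded at 7.5 × 10^4 cells/well in DMEM with 10% heat-inactivated FBS. Cells received R848 (1 μg/mL) with varied test-compound concentrations for 24 h at 37 °C, 5% CO2. Supernatant SEAP was developed with Quanti-Blue (30 min–1 h, 37 °C) and read at 620 nm. Normalised with R848-only as 100% and untreated as 0% activation. Three biological replicates, each in triplicate.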

nuclear NF-κB = assay type: cell-based, human; details: concentration of 500 nM, THP-1 cells, R848 1 μg/mL, Figure S2
Summary of the method: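 THP-1 cells were seeded at 2 × 10^6 cells/well and differentiated with PMA (100 ng/mL) for 24 h at 37 °C, 5% CO2. Medium was switched to unsupplemented RPMI, then R848 (1 μg/mL) plus test compound was added for 2 h. Nuclear fractions were extracted and quantified by BCA, run on 10% SDS-PAGE and blotted. Probed with anti-p65 (1:1000), then HRP anti-rabbit (1:10000), chemiluminescence. Lamin A/C was the nuclear control.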

activity against mouse TLR9 (mouse TLR9) | effect on TLR7 (TLR7) | SMILES | Kd (ectodomain of human TLR8; ITC, ectodomain of human TLR8, ref Zhang, 2018) | Kd (ectodomain of human TLR8; TLR8 and R848, ref Tanji, 2015) | reduction of nuclear NF-κB (nuclear NF-κB)
no activity | not affected below ~μM concentration | Cc1cc(-c2ccnc3cc(O)ccc23)ccc1O [CU-CPT9b] | 21 nM |  | 
 |  | CCOCc1nc2c(N)nc3ccccc3c2n1CC(C)(C)O [R848, reference compound] |  | 200 nM | 
no activity | not affected below ~μM concentration | COc1ccc2c(-c3ccc(O)c(C)c3)ccnc2c1 [CU-CPT9a] |  |  | significant reduction
